Data from ChEMBL document CHEMBL3232996, “Synthesis and biological evaluation of novel (123)I-labeled 4-(4-iodophenyl)butanoyl-L-prolyl-(2S)-pyrrolidines for imaging prolyl oligopeptidase in vivo” (Eur J Med Chem, 2014).

Legend:
Assay type in all cases: ADME, organism-based
Heart = assay: Biodistribution in C57Bl/6JRccHsd mouse heart at 2.86 +/- 1.26 MBq, iv measured at 80 mins post dose pretreated with 50 umol/kg, ip prolyl oligopeptidase inhibitor KYP-2047 10 mins before compound dosing by SPECT analysis; conditions: in vivo
Method in brief: (§1)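 Organs excised at 5, 20, 40, 80 or 160 min and radioactivity gamma-counted as %ID/g (brain also as %ID). Blocking groups received KYP-2047 (50 µmol/kg, 10 mL/kg, 1% DMSO in 0.9% NaCl) i.p. 10 min before tracer. Mean ± SD, n = 2–4 per time point. Blocking compared by two-tailed Student's t test.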

Mus musculus [1] = assay: Biodistribution in C57Bl/6JRccHsd mouse testis at 2.86 +/- 1.26 MBq, iv measured at 80 mins post dose pretreated with 50 umol/kg, ip prolyl oligopeptidase inhibitor KYP-2047 10 mins before compound dosing by SPECT analysis; conditions: in vivo; method in brief: as §1
Mus musculus [2] = assay: Biodistribution in C57Bl/6JRccHsd mouse salivary gland at 2.86 +/- 1.26 MBq, iv measured at 80 mins post dose pretreated with 50 umol/kg, ip prolyl oligopeptidase inhibitor KYP-2047 10 mins before compound dosing by SPECT analysis; conditions: in vivo; method in brief: as §1
Muscle tissue = assay: Biodistribution in C57Bl/6JRccHsd mouse muscle at 2.86 +/- 1.26 MBq, iv measured at 80 mins post dose pretreated with 50 umol/kg, ip prolyl oligopeptidase inhibitor KYP-2047 10 mins before compound dosing by SPECT analysis; conditions: in vivo; method in brief: as §1
Mus musculus [3] = assay: Biodistribution in C57Bl/6JRccHsd mouse tongue at 2.86 +/- 1.26 MBq, iv measured at 80 mins by SPECT analysis; conditions: in vivo; method in brief: as §1
[4] = Fraction unbound in iv dosed C57Bl/6JRccHsd mouse plasma measured at 40 mins
Method in brief: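 Male mice given 3.6 MBq tracer i.v. via lateral tail vein; blocking groups got POP inhibitor i.p. (50 µmol/kg, 10 mL/kg, 1% DMSO in 0.9% NaCl) 10 min before. Heparinized cardiac blood on ice, gamma-counted, spun 5 min at 2000 g; plasma counted, precipitated with 1.5 volumes acetonitrile, respun; cell-bound, protein-bound and free fractions expressed as % of blood activity; n = 3.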

Kidney = assay: Biodistribution in C57Bl/6JRccHsd mouse kidney at 2.86 +/- 1.26 MBq, iv measured at 80 mins by SPECT analysis; conditions: in vivo; method in brief: as §1
[5] = Fraction unbound in iv dosed C57Bl/6JRccHsd mouse plasma measured at 20 mins
Method in brief: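 Mice got tracer i.v., some after i.p. KYP-2047 (50 µmol/kg) 10 min before. Cardiac blood was collected at 20, 40, 80 or 160 min and spun 5 min at 2000 g into cells and plasma. Plasma was precipitated with acetonitrile and pellet and supernatant were gamma-counted. Activity in cells, protein-bound and free plasma is given as % of total blood activity, n = 3.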

Brain = assay: Biodistribution in C57Bl/6JRccHsd mouse brain at 2.86 +/- 1.26 MBq, iv measured at 80 mins by SPECT analysis; conditions: in vivo; method in brief: as §1
Mus musculus [6] = assay: Biodistribution in C57Bl/6JRccHsd mouse testis at 2.86 +/- 1.26 MBq, iv measured at 80 mins by SPECT analysis; conditions: in vivo; method in brief: as §1

- Drug uptake (Heart): 1.34 % ID/g
- Drug uptake (Mus musculus [1]): 0.57 % ID/g
- Drug uptake (Mus musculus [2]): 1.52 % ID/g
- Drug uptake (Muscle tissue): 0.59 % ID/g
- Drug uptake (Mus musculus [3]): 4.43 % ID/g
- fraction unbound at 40 min [4]: 0.08
- Drug uptake (Kidney): 10.02 % ID/g
- fraction unbound at 20 min [5]: 0.03
- Drug uptake (Brain): 0.62 % ID/g
- Drug uptake (Mus musculus [6]): 0.55 % ID/g
Compound: N#C[C@@H]1CCCN1C(=O)[C@@H]1CCCN1C(=O)CCCc1ccc([123I])cc1
